ChEMBL document CHEMBL1629641, “An important site in PBP2x of penicillin-resistant clinical isolates of Streptococcus pneumoniae: mutational analysis of Thr338” (2009)
In brackets after ≈: the same amount, converted by molar mass.

Assays:
Conditions in all cases: R6, 48 h
[1] = tested on: Streptococcus pneumoniae; assay: Antimicrobial activity against Streptococcus pneumoniae R6 harboring PBP2x T338A mutant gene, disruption at PBP1a and aad9 disruption in CiaR gene after 48 hrs by agar dilution method; assay type: functional
Summary of the method: (§1)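 Agar dilution on blood agar plates (D-agar with 3% defibrinated sheep blood), natural atmosphere, inoculated with cells from exponentially growing cultures in C-medium with 0.2% yeast extract grown at 37°C without aeration; narrow range of antibiotic concentrations to detect subtle susceptibility differences; MIC read after 48 h at 37°C.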

[2] = tested on: Streptococcus pneumoniae; assay: Antimicrobial activity against streptomycin-resistant Streptococcus pneumoniae R6 harboring PBP2x T338G mutant gene and Janus disruption at PBP1a after 48 hrs by agar dilution method; assay type: functional; summary of the method: as §1
[3] = tested on: Streptococcus pneumoniae; assay: Antimicrobial activity against Streptococcus pneumoniae R6 harboring PBP2x T338G mutant gene, disruption at PBP1a and aad9 disruption in CiaR gene after 48 hrs by agar dilution method; assay type: functional; summary of the method: as §1
[4] = tested on: Streptococcus pneumoniae; assay: Antimicrobial activity against Streptococcus pneumoniae R6 harboring PBP2x2349 and PBP1a2349 mutant gene after 48 hrs by agar dilution method; assay type: functional; summary of the method: as §1
[5] = tested on: Streptococcus pneumoniae; assay: Antimicrobial activity against Streptococcus pneumoniae R6 harboring PBP2x T338A mutant gene after 48 hrs by agar dilution method; assay type: functional; summary of the method: as §1
[6] = tested on: Streptococcus pneumoniae; assay: Antimicrobial activity against Streptococcus pneumoniae R6 harboring PBP2x T338P mutant gene, disruption at PBP1a and aad9 disruption in CiaR gene after 48 hrs by agar dilution method; assay type: functional; summary of the method: as §1
[7] = tested on: Streptococcus pneumoniae; assay: Antimicrobial activity against streptomycin- resistant Streptococcus pneumoniae R6 harboring PBP2x2349 mutant gene and Janus disruption at PBP1a after 48 hrs by agar dilution method; assay type: functional; summary of the method: as §1
[8] = tested on: Streptococcus pneumoniae; assay: Antimicrobial activity against streptomycin-resistant Streptococcus pneumoniae R6 harboring PBP2x T338G and PBP1a2349 mutant gene after 48 hrs by agar dilution method; assay type: functional; summary of the method: as §1
[9] = tested on: Streptococcus pneumoniae; assay: Antimicrobial activity against Streptococcus pneumoniae R6 harboring PBP2x T338G mutant gene after 48 hrs by agar dilution method; assay type: functional; summary of the method: as §1
[10] = tested on: Streptococcus pneumoniae; assay: Antimicrobial activity against Streptococcus pneumoniae R6 harboring wild type PBP2x, disruption in PBP1a and aad9 disruption in CiaR gene after 48 hrs by agar dilution method; assay type: functional; summary of the method: as §1
[11] = tested on: Streptococcus pneumoniae; assay: Antimicrobial activity against Streptococcus pneumoniae R6 after 48 hrs by agar dilution method; assay type: functional; summary of the method: as §1
[12] = tested on: Streptococcus pneumoniae; assay: Antimicrobial activity against Streptococcus pneumoniae R6 harboring PBP2x T338P mutant gene after 48 hrs by agar dilution method; assay type: functional; summary of the method: as §1
[13] = tested on: Streptococcus pneumoniae; assay: Antimicrobial activity against Streptococcus pneumoniae R6 harboring PBP2x2349 mutant gene after 48 hrs by agar dilution method; assay type: functional; summary of the method: as §1
[14] = tested on: Streptococcus pneumoniae; assay: Antimicrobial activity against Streptococcus pneumoniae R6 harboring PBP2x T338G mutant gene, disruption at PBP1a and aad9 disruption in CiaR gene after 48 hrs by agar dilution method

| SMILES | MIC [1] | MIC [2] | MIC [3] | MIC [4] | MIC [5] | MIC [6] | MIC [7] | MIC [8] | MIC [9] | MIC [10] | MIC [11] | MIC [12] | MIC [13] | MIC [14] |
| --- | --- | --- | --- | --- | --- | --- | --- | --- | --- | --- | --- | --- | --- | --- |
| CO/N=C(\C(=O)N[C@@H]1C(=O)N2C(C(=O)O)=C(COC(C)=O)CS[C@H]12)c1csc(N)n1 [CEFOTAXIME] | 0.045 µg/mL (≈ 0.0988 µM) | 0.03 µg/mL (≈ 0.0659 µM) | 0.055 µg/mL (≈ 0.121 µM) | 1 µg/mL (≈ 2.2 µM) | 0.035 µg/mL (≈ 0.0768 µM) | 0.045 µg/mL (≈ 0.0988 µM) | 0.2 µg/mL (≈ 0.439 µM) | 0.03 µg/mL (≈ 0.0659 µM) | 0.045 µg/mL (≈ 0.0988 µM) | 0.025 µg/mL (≈ 0.0549 µM) | 0.02 µg/mL (≈ 0.0439 µM) | 0.04 µg/mL (≈ 0.0878 µM) | 0.3 µg/mL (≈ 0.659 µM) |  |
| Cc1onc(-c2ccccc2)c1C(=O)N[C@@H]1C(=O)N2[C@@H]1SC(C)(C)[C@@H]2C(=O)O [OXACILLIN] | 0.2 µg/mL (≈ 0.498 µM) | 0.21 µg/mL (≈ 0.523 µM) | 0.25 µg/mL (≈ 0.623 µM) | 0.85 µg/mL (≈ 2.12 µM) | 0.18 µg/mL (≈ 0.448 µM) | 0.24 µg/mL (≈ 0.598 µM) | 0.95 µg/mL (≈ 2.37 µM) | 0.16 µg/mL (≈ 0.399 µM) | 0.25 µg/mL (≈ 0.623 µM) | 0.08 µg/mL (≈ 0.199 µM) | 0.08 µg/mL (≈ 0.199 µM) | 0.23 µg/mL (≈ 0.573 µM) | 1 µg/mL (≈ 2.49 µM) |  |
| CC1(C)S[C@@H]2[C@H](NC(=O)Cc3ccccc3)C(=O)N2[C@H]1C(=O)O [PENICILLIN G] | 0.04 µg/mL (≈ 0.12 µM) | 0.02 µg/mL (≈ 0.0598 µM) | 0.025 µg/mL (≈ 0.0748 µM) | 0.035 µg/mL (≈ 0.105 µM) | 0.03 µg/mL (≈ 0.0897 µM) |  | 0.04 µg/mL (≈ 0.12 µM) | 0.02 µg/mL (≈ 0.0598 µM) | 0.03 µg/mL (≈ 0.0897 µM) | 0.02 µg/mL (≈ 0.0598 µM) | 0.02 µg/mL (≈ 0.0598 µM) | 0.03 µg/mL (≈ 0.0897 µM) | 0.04 µg/mL (≈ 0.12 µM) | 0.025 µg/mL (≈ 0.0748 µM) |
| CCN1CCN(C(=O)N[C@@H](C(=O)N[C@@H]2C(=O)N3[C@@H]2SC(C)(C)[C@@H]3C(=O)O)c2ccccc2)C(=O)C1=O [PIPERACILLIN] | 0.11 µg/mL (≈ 0.213 µM) | 0.09 µg/mL (≈ 0.174 µM) | 0.08 µg/mL (≈ 0.155 µM) | 0.11 µg/mL (≈ 0.213 µM) | 0.09 µg/mL (≈ 0.174 µM) | 0.06 µg/mL (≈ 0.116 µM) | 0.12 µg/mL (≈ 0.232 µM) | 0.06 µg/mL (≈ 0.116 µM) | 0.1 µg/mL (≈ 0.193 µM) | 0.06 µg/mL (≈ 0.116 µM) | 0.04 µg/mL (≈ 0.0773 µM) | 0.06 µg/mL (≈ 0.116 µM) | 0.12 µg/mL (≈ 0.232 µM) |  |
